Test results as given in ChEMBL document CHEMBL1629555, “Antimalarial activity of phenylthiazolyl-bearing hydroxamate-based histone deacetylase inhibitors” (Antimicrob Agents Chemother, 2008).
In brackets after ≈: the same amount, converted by molar mass. Activity calls are given as the source filed them. The rule behind the calls is not given here.

What was measured:
Plasmodium falciparum [1] = experiment: Antimalarial activity against drug-resistant Plasmodium falciparum D6 infected in Aotus lemurinus lemurinus monkey; format: functional, organism-based
Plasmodium falciparum [2] = experiment: Antimalarial activity against drug-resistant Plasmodium falciparum W2; format: functional, organism-based
Plasmodium falciparum [3] = experiment: Antimalarial activity against drug-resistant Plasmodium falciparum TM91C235; format: functional, organism-based
Plasmodium falciparum [4] = experiment: Antimalarial activity against drug-resistant Plasmodium falciparum TM90C2A; format: functional, organism-based
[5] = Cytotoxicity against mouse RAW264.7 cells by MTT assay; format: cell-based; conditions: read-out: LD50 (the source's name)
Procedure, shortened: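 LC50 in RAW macrophages was determined by MTT assay, given as the mean of 2–4 experiments with range. Selectivity index = RAW LC50 / lowest P. falciparum IC50.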

[6] = Cytotoxicity against african green monkey Vero cells by MTT assay; format: cell-based; conditions: chlorocebus sabaeus, read-out: LC50 (the source's name)
[7] = Selectivity index, ratio of LC50 for mouse RAW264.7 cells to IC50 for Plasmodium falciparum; conditions: RAW264.7 cells
Plasmodium falciparum [8] = experiment: Antimalarial activity against Plasmodium falciparum infected in mouse RAW264.7 cells; format: functional, organism-based
[9] = target: T1, Histone deacetylase (Plasmodium falciparum 3D7) (UniProt Q7K6A1); experiment: Inhibition of Plasmodium falciparum 3D7 histone deacetylase infected in human erythrocytes assessed as alteration of histone H3 acetylation at 100 nM after 3.5 hrs by SDS-PAGE; format: cell-based
T1 sequence (whole entry): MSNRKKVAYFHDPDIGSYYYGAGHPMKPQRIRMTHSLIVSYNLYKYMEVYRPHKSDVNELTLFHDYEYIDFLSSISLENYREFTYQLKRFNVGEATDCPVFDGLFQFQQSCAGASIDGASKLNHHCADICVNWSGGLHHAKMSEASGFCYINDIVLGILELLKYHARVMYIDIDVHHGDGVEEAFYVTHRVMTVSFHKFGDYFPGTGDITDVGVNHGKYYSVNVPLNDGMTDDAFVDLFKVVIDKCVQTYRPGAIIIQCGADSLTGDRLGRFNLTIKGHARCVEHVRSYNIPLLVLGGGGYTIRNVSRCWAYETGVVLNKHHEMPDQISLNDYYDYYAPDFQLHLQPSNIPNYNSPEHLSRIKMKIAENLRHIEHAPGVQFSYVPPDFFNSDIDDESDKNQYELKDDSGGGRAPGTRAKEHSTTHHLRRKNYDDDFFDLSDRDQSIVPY
Procedure, shortened: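 About 3 × 10^9 erythrocytes infected with late-trophozoite P. falciparum 3D7 were exposed to compound or to DMSO vehicle for 3.5 h at 37°C, and an untreated sample was taken at the start. Histones were extracted, about 6 × 10^8 parasites were loaded per lane on SDS–15% PAGE, and loading was checked by silver stain. Western blots were probed with anti-tetraacetyl-H4 and anti-diacetyl-H3 antisera and detected by ECL.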

Plasmodium falciparum [10] = experiment: Antimalarial activity against Plasmodium falciparum infected mouse assessed as reduction in parasitemia at 50 mg/kg, ip; format: functional, organism-based; parameters: dose 50 mg/kg
Plasmodium falciparum [11] = experiment: Antimicrobial activity against Plasmodium falciparum; format: functional
Procedure, shortened: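 Labeled-hypoxanthine growth inhibition assay against strains W2, D6, TM91C235 and TM90C2A, reporting IC50. Values are single determinations, or the mean of duplicates for some compounds against D6, W2 and C235. Mefloquine and chloroquine served as assay-validity controls.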

Plasmodium falciparum [12] = experiment: Antimalarial activity against Plasmodium falciparum at 1 nM after 48 hrs; format: functional, organism-based
Procedure, shortened: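 P. falciparum-infected erythrocytes were exposed to 1 nM for 3.5 h, then washed and returned to culture. Growth was scored 48 h later relative to matched untreated controls.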

[13] = target: T1, Histone deacetylase (Plasmodium falciparum 3D7); experiment: Inhibition of Plasmodium falciparum 3D7 histone deacetylase infected in human erythrocytes assessed as alteration of histone H3 acetylation at 1.8 to 1000 nM after 3.5 hrs by SDS-PAGE; format: cell-based
Procedure, shortened: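 About 3 × 10^9 late-trophozoite 3D7-infected erythrocytes were incubated with compound or DMSO vehicle for 3.5 h at 37°C, with an untreated sample taken at the start. Histones (about 6 × 10^8 parasites per lane) were run on SDS–15% PAGE, with silver stain as the loading check. Western blots were probed with anti-(tetra)acetyl-H4 and anti-(di)acetyl-H3 antisera (1:2,000) and read by ECL.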

Mus musculus [14] = experiment: AUC in ICR mouse at 50 mg/kg/day, po assessed as metabolite W308393 level by LC/MS analysis; format: ADME, organism-based, Plasma; parameters: route oral; conditions: in vivo
Procedure, shortened: (§1)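 Male ICR mice, 8 weeks old, got one 50 mg/kg dose either orally or subcutaneously, with three groups of six mice per route. One mouse per group was killed at 15, 30 and 60 min and at 3, 6 and 24 h. Plasma was deproteinized with 2 volumes of acetonitrile and analysed by LC-MS/MS on a C18 column against 0–500 ng/ml standards, with parent and acid metabolite measured in the same sample. Each six-mouse group was treated as one "animal" and fitted to a two-compartment model. AUC was taken by the linear trapezoidal rule extrapolated to infinity, and Cmax and Tmax were read per "animal".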

Mus musculus [15] = experiment: AUC in ICR mouse at 50 mg/kg/day, sc assessed as metabolite W308393 level by LC/MS analysis; format: ADME, organism-based, Plasma; parameters: route subcutaneous; conditions: in vivo; procedure, shortened: as §1

Structure (SMILES)	IC50 (Plasmodium falciparum [1]) [nM]	IC50 (Plasmodium falciparum [2]) [nM]	IC50 (Plasmodium falciparum [3]) [nM]	IC50 (Plasmodium falciparum [4]) [nM]	other results
COc1cccc(-c2csc(NC(=O)CCCCCCC(=O)NO)n2)c1	14.9	11.3	6.2	10.3	–
O=C(CCCCCCC(=O)Nc1ccccc1)NO [VORINOSTAT]	–	–	–	–	CC50 [5]: 2200 nM; CC50 [6]: 950 nM
CN(CCO)c1ccc(-c2csc(NC(=O)CCCCCCC(=O)NO)n2)cc1N	0.8	1	1	0.9	CC50 [5]: 540 nM; CC50 [6]: 950 nM; selectivity ratio [7]: 670; IC50 (Plasmodium falciparum [8]): 0.81 nM
O=C(CCCCCCC(=O)Nc1nc(-c2ccccc2)cs1)NO	11.8	13.4	16.7	8.8	–
Nc1cccc(-c2csc(NC(=O)CCCCCC(=O)NO)n2)c1	12.7	15.8	94.3	34.4	–
O=C(CCCCCCC(=O)Nc1nc(-c2ccc3ccccc3c2)cs1)NO	3.3	6.4	3.1	5.9	–
Nc1cccc(-c2csc(NC(=O)CCCCc3cc(C(=O)NO)no3)n2)c1	58.5	72.1	150	79.7	–
CC(/C=C/C(=O)NO)=C\[C@@H](C)C(=O)c1ccc(N(C)C)cc1	–	–	–	–	inhibition [9]: Active
Cc1sc(NC(=O)CCCCCCC(=O)NO)nc1-c1cccc(N)c1	8	7.2	6.1	4	–
O=C(CCCCCCC(=O)Nc1nc(-c2cccc(O)c2)cs1)NO	2.7	2.7	1.7	1.6	–
CCC(=O)CCCCC[C@@H]1NC(=O)[C@H]2CCCCN2C(=O)[C@H]([C@@H](C)CC)NC(=O)[C@H](Cc2cn(OC)c3ccccc23)NC1=O [APICIDIN]	–	–	–	–	Activity (Plasmodium falciparum [10]): Active; MIC (Plasmodium falciparum [11]): 0.125 µg/mL (≈ 0.2 µM)
C[C@@H]1CC[C@H]2[C@@H](C)C(=O)O[C@@H]3O[C@@]4(C)CC[C@@H]1[C@]32OO4	–	–	–	–	Activity (Plasmodium falciparum [12]): Active; inhibition [13]: inactive
Nc1ccc(-c2csc(NC(=O)CCCCCCC(=O)NO)n2)cc1	9.8	9.4	19.6	9.9	–
Nc1cccc(-c2cc(C(=O)NCCCCCCC(=O)NO)no2)c1	33.2	69.8	42.2	28	–
Nc1cccc(-c2csc(C(=O)NCCCCCCC(=O)NO)n2)c1	42.4	39.5	170	60.7	–
COc1ccc(-c2csc(NC(=O)CCCCCCC(=O)NO)n2)cc1N	0.9	1.2	1	1	CC50 [5]: 3200 nM; CC50 [6]: 950 nM; selectivity ratio [7]: 3560; IC50 (Plasmodium falciparum [8]): 0.9 nM
Nc1cccc(-c2csc(NC(=O)CCCCCCC(=O)O)n2)c1	> 1400	> 1400	> 1400	1400	AUC (Mus musculus [14]): 478 ng·h/mL; AUC (Mus musculus [15]): 400 ng·h/mL
Cc1cccc(-c2csc(NC(=O)CCCCCCC(=O)NO)n2)c1	3.9	7.5	3.6	6	–
Nc1cc(-c2csc(NC(=O)CCCCCCC(=O)NO)n2)ccc1F	5.1	5	2.4	3.8	–
Nc1ccccc1-c1csc(NC(=O)CCCCCCC(=O)NO)n1	34.2	38.7	41.9	30.3	–
CN(C)c1cccc(-c2csc(NC(=O)CCCCCCC(=O)NO)n2)c1	30.5	35.7	60.8	18.5	–
[N-]=[N+]=Nc1cccc(-c2csc(NC(=O)CCCCCCC(=O)NO)n2)c1	9.7	17.8	19.3	8.8	–
O=C(CCCCCCC(=O)Nc1nc(-c2ccsc2)cs1)NO	7.5	17	6.5	7.4	–
O=C(CCCCCCC(=O)Nc1nc(-c2cccc(F)c2)cs1)NO	11.8	14.2	15.8	7.7	–
Nc1cc(-c2csc(NC(=O)CCCCCCC(=O)NO)n2)ccc1Cl	1.7	1.7	1.4	1.6	–
